The text below walks through data of ChEMBL document CHEMBL1667767, “Triazole incorporated pyridazinones as a new class of antihypertensive agents: design, synthesis and in vivo screening” (2011).

Assay [1] relates to Rattus norvegicus. Kind of assay: Antihypertensive activity against methyl prednisolone acetate-induced hypertension in albino rat assessed as reduction in mean arterial pressure at 20 mg/kg, ip after 1 hr by tail-cuff method. The format is functional, Artery. The note with it: route intraperitoneal. Details: scale not given: the % may be the effect or the level left. Summed up:
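Rats were albino, 200–250 g, and restrainer-trained for 10 min/day over 1 week. They were made hypertensive with s.c. methyl prednisolone acetate at 20 mg/kg/wk for 2 weeks. Each compound was suspended in 1% CMC and given i.p. at 20 mg/kg. Mean arterial BP was measured 1 h after dosing in conscious animals by CODA tail-cuff. Data are mean ± SEM, analysed by ANOVA and Dunnett test against the hypertensive control.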

The test system of assay [2] is Rattus norvegicus. The assay is described as follows: Antihypertensive activity against methyl prednisolone acetate-induced hypertension in albino rat assessed as reduction in mean arterial pressure at 14 mg/kg, ip after 1 hr by tail-cuff method. Particulars: route intraperitoneal. Further details: scale not given: the % may be the effect or the level left. It is filed as functional, Artery. The essentials: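 Albino rats of 200–250 g were trained in a restrainer for 10 min daily for 1 week. Hypertension was induced by s.c. methyl prednisolone acetate at 20 mg/kg/wk for 2 weeks, with an untreated control group kept alongside. Drug was given i.p. and mean arterial BP was read 1 h later in conscious rats by CODA tail-cuff. Results are mean ± SEM, compared with the hypertensive control by ANOVA and Dunnett test.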

For the compound `O=C1CCC(c2ccccc2)=NN1c1n[nH]c(=S)n1-c1ccccc1`, in the assay on Rattus norvegicus [1], the Activity is 30.01%.

For the compound `O=C1CCC(c2ccccc2)=NN1c1n[nH]c(=S)n1-c1ccc(Cl)cc1`, the Activity in the assay on Rattus norvegicus [1] worked out at 24.84%.

As to `Cc1ccc(-n2c(N3N=C(c4ccccc4)CCC3=O)n[nH]c2=S)cc1`, the Activity with Rattus norvegicus [1] is 38.83%.

With `Cc1ccc(C2=NN(c3n[nH]c(=S)n3-c3ccccc3)C(=O)CC2)cc1`, the Activity in the assay on Rattus norvegicus [1] stood at 27.3%.

As for `Cc1ccc(C2=NN(c3n[nH]c(=S)n3-c3ccc(Cl)cc3)C(=O)CC2)cc1`, in the assay with Rattus norvegicus [1], the Activity is on record as 41.84%.

For the compound `Cc1ccc(C2=NN(c3n[nH]c(=S)n3-c3ccc(C)cc3)C(=O)CC2)cc1`, the Activity with Rattus norvegicus [1] is on record as 31.25%.

Regarding `COc1ccc(C2=NN(c3n[nH]c(=S)n3-c3ccccc3)C(=O)CC2)cc1`, the Activity with Rattus norvegicus [1] was determined as 32.48%.

For `COc1ccc(C2=NN(c3n[nH]c(=S)n3-c3ccc(Cl)cc3)C(=O)CC2)cc1`, the Activity with Rattus norvegicus [1] is given as 16.09%.

Regarding `COc1ccc(C2=NN(c3n[nH]c(=S)n3-c3ccc(C)cc3)C(=O)CC2)cc1`, the Activity in the assay with Rattus norvegicus [1] is on record as 40.98%.

In the case of `CCc1ccc(C2=NN(c3n[nH]c(=S)n3-c3ccccc3)C(=O)CC2)cc1`, the Activity in the assay with Rattus norvegicus [1] was determined as 38.88%.

`CCc1ccc(C2=NN(c3n[nH]c(=S)n3-c3ccc(Cl)cc3)C(=O)CC2)cc1`: the Activity with Rattus norvegicus [1] stood at 42.11%.

For `CCc1ccc(C2=NN(c3n[nH]c(=S)n3-c3ccc(C)cc3)C(=O)CC2)cc1`, in the assay with Rattus norvegicus [1], the Activity is recorded as 32.97%.

With `CC(C)Cc1ccc(C2=NN(c3n[nH]c(=S)n3-c3ccccc3)C(=O)CC2)cc1`, the Activity in the assay with Rattus norvegicus [1] amounted to 30.51%.

For the compound `CC(C)Cc1ccc(C2=NN(c3n[nH]c(=S)n3-c3ccc(Cl)cc3)C(=O)CC2)cc1`, the Activity with Rattus norvegicus [1] turned out to be 15.85%.

As for `Cc1ccc(-n2c(N3N=C(c4ccc(CC(C)C)cc4)CCC3=O)n[nH]c2=S)cc1`, the Activity with Rattus norvegicus [1] is recorded as 12.5%.

On to `O=C1CCC(c2ccc(-c3ccccc3)cc2)=NN1c1n[nH]c(=S)n1-c1ccccc1`, for which, in the assay on Rattus norvegicus [1], the Activity came out at 10.67%.

Turning to `O=C1CCC(c2ccc(-c3ccccc3)cc2)=NN1c1n[nH]c(=S)n1-c1ccc(Cl)cc1`, in the assay on Rattus norvegicus [1], the Activity is 14.37%.

For `Cc1ccc(-n2c(N3N=C(c4ccc(-c5ccccc5)cc4)CCC3=O)n[nH]c2=S)cc1`, the Activity with Rattus norvegicus [1] amounted to 13.13%.

As for `O=C1CCC(c2ccc(Cl)cc2)=NN1c1n[nH]c(=S)n1-c1ccccc1`, the Activity with Rattus norvegicus [1] is listed as 12.52%.

In the case of `O=C1CCC(c2ccc(Cl)cc2)=NN1c1n[nH]c(=S)n1-c1ccc(Cl)cc1`, the Activity in the assay on Rattus norvegicus [1] is given as 11.29%.

As to `Cc1ccc(-n2c(N3N=C(c4ccc(Cl)cc4)CCC3=O)n[nH]c2=S)cc1`, in the assay with Rattus norvegicus [1], the Activity is given as 11.53%.

As to `CC(C)NCC(O)COc1cccc2ccccc12` (configuration not stated) [PROPRANOLOL], the Activity with Rattus norvegicus [2] turned out to be 41.4%.
